Assay results pooled from the literature.
Each line is one published result; the experiments were not run side by side.
BTK R28H: Tyrosine-protein kinase BTK (BTK, Homo sapiens, UniProt Q06187, R28H)
BTK: Tyrosine-protein kinase BTK (BTK, Homo sapiens, UniProt Q06187)

`Cc1cc(NC(=O)c2cccc3cc(-c4cccc5[nH]nc(N)c45)ccc23)ccc1F` has an activity vs control of 84% (BTK R28H; enzyme activity, inhibitor; 0.1 µM).
`O=C(NCc1ncc(C(F)(F)F)cc1Cl)c1ccc2c(c1)C1(CCS(=O)(=O)CC1)[C@@H](C1CC1)N2S(=O)(=O)c1ccc(F)cc1` gave a remaining binding of 73% (BTK; cell-free assay, competition with immobilised ligand; 1 µM).
`N#CCCc1ccc2c(c1)-c1[nH]c3ccc([N+](=O)[O-])cc3c1CC(=O)N2` has a remaining signal of 94.6% (BTK; cell-free assay; 0.5 µM).
For `c1nc2c(Nc3ccc4c(c3)OCCO4)nc(Nc3ccc4c(c3)OCCO4)nc2[nH]1`, the activity vs control was 0.65% (BTK; enzyme activity, inhibitor; 10 µM).
`Cc1ccc(NC(=O)c2ccc(C)c(C(F)(F)F)c2)cc1C#Cc1nn(C2CCC(O)CC2)c2ncnc(N)c12` (stereo not drawn) has a remaining signal of 71% (BTK R28H; cell-free assay; 10 µM).
For `CC(C)(O)[C@H]1CC[C@H](Nc2ccc3ncc(-c4cccc(C(F)(F)F)c4)n3n2)CC1`, the remaining activity was 88% (BTK; enzyme activity, inhibitor; 1 µM).
The kinact of `CC(C)(C=C(C#N)C(=O)N1CCC[C@H]1Cn1nc(-c2ccc(Oc3ccccc3)cc2F)c2c(N)ncnc21)N1CCOCC1` is reported as 0.0048 s⁻¹ (BTK; enzyme activity, inhibitor).
`COc1ccc2c(c1)O[C@@H](c1ccc(OC)c(OC)c1)C[C@H]2NC(=O)C1(c2ccc3c(c2)OC(F)(F)O3)CC1` gave a remaining binding of 81% (BTK; cell-free assay, competition with immobilised ligand; 1 µM).
`CN(C)C1CCN(CC#Cc2nn(C3CCCC3)c3nc(NCc4ccccc4)ncc23)C1` (stereo not drawn) has an inhibition of 5% (BTK; enzyme activity, inhibitor, FRET; 1 µM).
For `FC(F)c1nc2ccccc2n1-c1nc(N2CCOCC2)nc(N2CCOCC2)n1`, the remaining activity was 98% (BTK; enzyme activity, inhibitor; 10 µM).
With `CNC(=O)c1ccc(Nc2ncc(C(F)(F)F)c(NCc3nccnc3N(C)S(C)(=O)=O)n2)cc1` the remaining binding was 83% (BTK; cell-free assay, competition with immobilised ligand; 0.1 µM).
With `O=C(Nc1cnn(-c2csc(C(=O)NC3COC3)c2)c1)Nc1c(F)cccc1Cl` the remaining activity was 89.3% (BTK; enzyme activity, inhibitor; 5 µM).
With `CCC(=O)N[C@H]1CC[C@@H](C(=O)N(C)c2ccc(-c3nc4ccccc4o3)cc2)C1` the remaining binding was 77% (BTK; cell-free assay, competition with immobilised ligand; 1 µM).
The remaining activity of `COc1cc(Nc2cnc(C#N)c(O[C@H](C)CN(C)C)n2)ncc1-c1cnn(C)c1` is reported as 88% (BTK; enzyme activity, inhibitor, radiometric; 1 µM).
For `O=C(Nc1cnn(-c2csc(C(=O)NC3COC3)c2)c1)Nc1ccccc1Cl`, the remaining activity was 92.6% (BTK; enzyme activity, inhibitor; 5 µM).
For `COc1cc(Cl)c(C(=O)N[C@@H](CN[C@H]2CC[C@@H](N)CC2)Cc2ccc(C#N)cc2)cc1-c1ccc(CN[C@H](C)c2ccc(C)cc2)o1`, the remaining activity was 114% (BTK; enzyme activity, inhibitor; 1 µM).
The remaining binding of `N#CC1(c2ccccn2)CCN(Cc2cc(C(=O)N3CCCC3)c(=O)n3ccccc23)CC1` is reported as 100% (BTK; cell-free assay, competition with immobilised ligand; 1 µM).
With `O=C1Nc2ccc(Cl)cc2C1=Cc1cc(Cl)c(O)c(Cl)c1` the remaining signal was 92.1% (BTK; cell-free assay; 0.5 µM).
For `CNCc1ccccc1-c1csc([C@H](C)Nc2nc(C)nc3cc(OC)c(OC)cc23)c1`, the remaining binding was 89% (BTK; cell-free assay, competition with immobilised ligand; 1 µM).
With `C=CC(=O)N1CCC[C@@H]1Cn1nc(-c2ccc(Oc3ccccc3)cc2F)c2c(N)ncnc21` the kinact was 0.0034 s⁻¹ (BTK; enzyme activity, inhibitor).
`CC(C)(C)c1nc2c(s1)c1nc(N)ncc1c1ccc(NS(=O)(=O)c3c(F)cccc3F)c(F)c12` has a remaining activity of 75% (BTK; enzyme activity, inhibitor, radiometric; 1 µM).
For `COc1ccc(COc2ccc(Cc3cnc(N)nc3N)cc2OC)cc1`, the remaining signal was 104% (BTK; cell-free assay; 0.5 µM).
For `FC(F)(F)c1ccc2c(c1)nc(-c1cccnc1)n2C1CC1`, the remaining binding was 93% (BTK; cell-free assay, competition with immobilised ligand; 1 µM).
For `Nc1nc(Nc2ccccc2)sc1C(=O)c1c(F)cccc1F`, the remaining activity was 68% (BTK; enzyme activity, inhibitor; 10 µM).
For `CCC(=N\O)/C(C)=C/c1ccc(F)cc1`, the remaining binding was 78% (BTK; cell-free assay, competition with immobilised ligand; 1 µM).
`Cc1cnc(NC2CCOCC2)nc1-n1cnc(C(=O)NC(CN)c2cc(F)cc(Cl)c2)c1` (stereo not drawn) gave a remaining activity of 99% (BTK R28H; enzyme activity, inhibitor, radiometric; 1 µM).
`COc1ccc(F)cc1C(=O)NCc1ccc(-c2nn([C@@H](C)C(F)(F)F)c(N)c2C(N)=O)cc1` gave a koff of 0.00013 s⁻¹ (Tyrosine-protein kinase BTK (BTK, Homo sapiens, UniProt Q06187, C481S); binding, SPR).
